Reference: ChEMBL document CHEMBL2203081 (Bioorg Med Chem Lett, 2012)
Activity calls are given as the source filed them. The rule behind the calls is not given here.

Assays:
[1] = biological target: Serine/threonine-protein kinase PLK2 (Homo sapiens) (UniProt Q9NYY3); assay: Inhibition of PLK2 assessed as residual activity at 10 uM relative to control
[2] = biological target: Ephrin type-A receptor 5 (Homo sapiens) (UniProt P54756); assay: Inhibition of EPHA5 assessed as residual activity at 10 uM relative to control
Summary of the method: (§1)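 Competition kinase-binding assay (KINOMEscan) across a non-redundant panel of 329 kinases beyond the radiometric panel; residual binding expressed relative to control.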

[3] = biological target: Serine/threonine-protein kinase 33 (Homo sapiens) (UniProt Q9BYT3); assay: Inhibition of STK33 assessed as residual activity at 1 uM
Sequence of Serine/threonine-protein kinase 33 (Homo sapiens) (Q9BYT3 whole entry, looked up): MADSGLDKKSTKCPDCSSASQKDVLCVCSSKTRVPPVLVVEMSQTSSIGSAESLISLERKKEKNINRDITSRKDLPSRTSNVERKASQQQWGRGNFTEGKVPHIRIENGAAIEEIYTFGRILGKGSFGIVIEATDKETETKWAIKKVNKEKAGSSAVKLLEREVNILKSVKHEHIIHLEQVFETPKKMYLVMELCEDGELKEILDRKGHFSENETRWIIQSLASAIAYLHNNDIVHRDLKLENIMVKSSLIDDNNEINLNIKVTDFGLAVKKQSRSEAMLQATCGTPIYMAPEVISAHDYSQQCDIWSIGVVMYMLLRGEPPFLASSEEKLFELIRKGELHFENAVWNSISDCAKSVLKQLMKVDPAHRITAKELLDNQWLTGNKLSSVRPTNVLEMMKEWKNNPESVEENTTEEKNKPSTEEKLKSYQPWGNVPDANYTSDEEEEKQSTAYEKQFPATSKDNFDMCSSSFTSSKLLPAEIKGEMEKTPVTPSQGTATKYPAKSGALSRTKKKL

[4] = biological target: TRAF2 and NCK-interacting protein kinase (Homo sapiens) (UniProt Q9UKE5); assay: Inhibition of TNIK assessed as residual activity at 10 uM relative to control
[5] = biological target: Insulin-like growth factor 1 receptor (Homo sapiens) (UniProt P08069); assay: Inhibition of IGF-1R assessed as residual activity at 10 uM
Summary of the method: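 Radioactivity-based enzymatic activity assay of the named kinase, run as part of a 131-kinase specificity panel at the National Centre for Protein Kinase Profiling (Dundee). Residual activity was read at the stated single inhibitor concentration.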

[6] = Inhibition of PHK assessed as residual activity at 10 uM
[7] = biological target: Cyclin-dependent kinase 2 (Homo sapiens) (UniProt P24941); assay: Inhibition of CDK2 assessed as residual activity at 10 uM relative to control
[8] = biological target: Activin receptor type-1B (Homo sapiens) (UniProt P36896); assay: Inhibition of ACVR1B assessed as residual activity at 10 uM relative to control
[9] = biological target: High affinity nerve growth factor receptor (Homo sapiens) (UniProt P04629); assay: Inhibition of TrkA assessed as residual activity at 1 uM
[10] = biological target: Ribosomal protein S6 kinase alpha-5 (Homo sapiens) (UniProt O75582); assay: Inhibition of MSK1 assessed as residual activity at 10 uM
Sequence of Ribosomal protein S6 kinase alpha-5 (Homo sapiens) (O75582 whole entry, looked up, the tested form may be a part): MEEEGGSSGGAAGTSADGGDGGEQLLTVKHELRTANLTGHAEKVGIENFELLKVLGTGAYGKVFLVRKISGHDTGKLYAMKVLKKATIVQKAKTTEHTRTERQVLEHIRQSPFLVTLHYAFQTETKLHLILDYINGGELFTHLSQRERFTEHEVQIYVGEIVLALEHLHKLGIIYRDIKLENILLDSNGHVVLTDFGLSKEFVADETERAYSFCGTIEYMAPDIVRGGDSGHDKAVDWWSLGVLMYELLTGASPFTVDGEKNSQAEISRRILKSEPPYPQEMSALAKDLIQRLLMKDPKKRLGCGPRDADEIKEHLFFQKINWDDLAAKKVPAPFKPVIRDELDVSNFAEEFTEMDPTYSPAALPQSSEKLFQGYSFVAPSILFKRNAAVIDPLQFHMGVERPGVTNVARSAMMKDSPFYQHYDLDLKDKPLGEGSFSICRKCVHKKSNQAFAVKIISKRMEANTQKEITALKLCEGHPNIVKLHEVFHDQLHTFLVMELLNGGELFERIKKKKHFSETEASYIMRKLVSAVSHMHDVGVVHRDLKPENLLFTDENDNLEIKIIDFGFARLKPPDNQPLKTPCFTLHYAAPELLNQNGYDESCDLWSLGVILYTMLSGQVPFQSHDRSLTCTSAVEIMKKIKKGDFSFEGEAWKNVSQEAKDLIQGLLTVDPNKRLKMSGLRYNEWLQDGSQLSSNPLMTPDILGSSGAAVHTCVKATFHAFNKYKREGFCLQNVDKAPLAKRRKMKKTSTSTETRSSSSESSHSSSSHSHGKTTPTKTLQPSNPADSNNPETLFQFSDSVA

[11] = biological target: T1, Ephrin type-B receptor 3 (Homo sapiens) (UniProt P54753); assay: Inhibition of EPHB3 assessed as residual activity at 10 uM relative to control; summary of the method: as §1
T1 sequence (whole entry): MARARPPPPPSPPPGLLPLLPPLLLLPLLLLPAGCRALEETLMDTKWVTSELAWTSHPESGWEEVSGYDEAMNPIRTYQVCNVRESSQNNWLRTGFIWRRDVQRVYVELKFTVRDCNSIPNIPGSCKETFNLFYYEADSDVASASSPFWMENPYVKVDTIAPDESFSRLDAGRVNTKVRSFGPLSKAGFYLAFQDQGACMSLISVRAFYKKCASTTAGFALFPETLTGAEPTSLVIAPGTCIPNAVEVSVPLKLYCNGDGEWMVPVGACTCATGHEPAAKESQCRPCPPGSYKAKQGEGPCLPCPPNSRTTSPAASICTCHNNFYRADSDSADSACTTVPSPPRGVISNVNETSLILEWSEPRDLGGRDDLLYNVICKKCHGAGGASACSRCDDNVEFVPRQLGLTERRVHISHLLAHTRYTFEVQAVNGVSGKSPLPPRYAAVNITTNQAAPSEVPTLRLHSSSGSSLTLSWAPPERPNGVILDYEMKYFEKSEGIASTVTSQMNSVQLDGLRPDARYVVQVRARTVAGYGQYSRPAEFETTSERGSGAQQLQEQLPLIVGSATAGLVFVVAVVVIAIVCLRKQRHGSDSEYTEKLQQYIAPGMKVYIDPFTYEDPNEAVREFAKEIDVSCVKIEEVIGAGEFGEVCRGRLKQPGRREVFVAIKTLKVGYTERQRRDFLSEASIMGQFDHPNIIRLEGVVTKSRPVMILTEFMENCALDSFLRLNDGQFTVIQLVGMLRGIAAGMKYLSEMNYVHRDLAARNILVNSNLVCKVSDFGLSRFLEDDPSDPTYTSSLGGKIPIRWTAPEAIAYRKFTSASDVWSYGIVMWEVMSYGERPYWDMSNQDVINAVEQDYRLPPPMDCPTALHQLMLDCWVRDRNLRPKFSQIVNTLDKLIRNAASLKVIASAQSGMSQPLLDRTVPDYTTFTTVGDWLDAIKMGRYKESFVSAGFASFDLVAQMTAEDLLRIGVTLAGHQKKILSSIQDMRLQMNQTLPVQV

[12] = biological target: Serine/threonine-protein kinase TBK1 (Homo sapiens) (UniProt Q9UHD2); assay: Inhibition of TBK1 assessed as residual activity at 10 uM relative to control
[13] = biological target: MAP kinase-activated protein kinase 5 (Homo sapiens) (UniProt Q8IW41); assay: Inhibition of PRAK assessed as residual activity at 10 uM
[14] = biological target: T1, Ephrin type-B receptor 3 (Homo sapiens); assay: Inhibition of EPH-B3 assessed as residual activity at 1 uM
Summary of the method: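 Standard radioactivity-based enzymatic kinase assays on a 131-kinase panel run by the Dundee profiling service; residual kinase activity recorded.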

[15] = biological target: Serine/threonine-protein kinase 35 (Homo sapiens) (UniProt Q8TDR2); assay: Inhibition of STK35 assessed as residual activity at 10 uM relative to control
[16] = biological target: Aurora kinase C (Homo sapiens) (UniProt Q9UQB9); assay: Inhibition of AURKC assessed as residual activity at 10 uM relative to control
[17] = biological target: Leucine-rich repeat serine/threonine-protein kinase 2 (Homo sapiens) (UniProt Q5S007); conditions: 0.01 to 1 uM
Sequence of Leucine-rich repeat serine/threonine-protein kinase 2 (Homo sapiens) (Q5S007 whole entry): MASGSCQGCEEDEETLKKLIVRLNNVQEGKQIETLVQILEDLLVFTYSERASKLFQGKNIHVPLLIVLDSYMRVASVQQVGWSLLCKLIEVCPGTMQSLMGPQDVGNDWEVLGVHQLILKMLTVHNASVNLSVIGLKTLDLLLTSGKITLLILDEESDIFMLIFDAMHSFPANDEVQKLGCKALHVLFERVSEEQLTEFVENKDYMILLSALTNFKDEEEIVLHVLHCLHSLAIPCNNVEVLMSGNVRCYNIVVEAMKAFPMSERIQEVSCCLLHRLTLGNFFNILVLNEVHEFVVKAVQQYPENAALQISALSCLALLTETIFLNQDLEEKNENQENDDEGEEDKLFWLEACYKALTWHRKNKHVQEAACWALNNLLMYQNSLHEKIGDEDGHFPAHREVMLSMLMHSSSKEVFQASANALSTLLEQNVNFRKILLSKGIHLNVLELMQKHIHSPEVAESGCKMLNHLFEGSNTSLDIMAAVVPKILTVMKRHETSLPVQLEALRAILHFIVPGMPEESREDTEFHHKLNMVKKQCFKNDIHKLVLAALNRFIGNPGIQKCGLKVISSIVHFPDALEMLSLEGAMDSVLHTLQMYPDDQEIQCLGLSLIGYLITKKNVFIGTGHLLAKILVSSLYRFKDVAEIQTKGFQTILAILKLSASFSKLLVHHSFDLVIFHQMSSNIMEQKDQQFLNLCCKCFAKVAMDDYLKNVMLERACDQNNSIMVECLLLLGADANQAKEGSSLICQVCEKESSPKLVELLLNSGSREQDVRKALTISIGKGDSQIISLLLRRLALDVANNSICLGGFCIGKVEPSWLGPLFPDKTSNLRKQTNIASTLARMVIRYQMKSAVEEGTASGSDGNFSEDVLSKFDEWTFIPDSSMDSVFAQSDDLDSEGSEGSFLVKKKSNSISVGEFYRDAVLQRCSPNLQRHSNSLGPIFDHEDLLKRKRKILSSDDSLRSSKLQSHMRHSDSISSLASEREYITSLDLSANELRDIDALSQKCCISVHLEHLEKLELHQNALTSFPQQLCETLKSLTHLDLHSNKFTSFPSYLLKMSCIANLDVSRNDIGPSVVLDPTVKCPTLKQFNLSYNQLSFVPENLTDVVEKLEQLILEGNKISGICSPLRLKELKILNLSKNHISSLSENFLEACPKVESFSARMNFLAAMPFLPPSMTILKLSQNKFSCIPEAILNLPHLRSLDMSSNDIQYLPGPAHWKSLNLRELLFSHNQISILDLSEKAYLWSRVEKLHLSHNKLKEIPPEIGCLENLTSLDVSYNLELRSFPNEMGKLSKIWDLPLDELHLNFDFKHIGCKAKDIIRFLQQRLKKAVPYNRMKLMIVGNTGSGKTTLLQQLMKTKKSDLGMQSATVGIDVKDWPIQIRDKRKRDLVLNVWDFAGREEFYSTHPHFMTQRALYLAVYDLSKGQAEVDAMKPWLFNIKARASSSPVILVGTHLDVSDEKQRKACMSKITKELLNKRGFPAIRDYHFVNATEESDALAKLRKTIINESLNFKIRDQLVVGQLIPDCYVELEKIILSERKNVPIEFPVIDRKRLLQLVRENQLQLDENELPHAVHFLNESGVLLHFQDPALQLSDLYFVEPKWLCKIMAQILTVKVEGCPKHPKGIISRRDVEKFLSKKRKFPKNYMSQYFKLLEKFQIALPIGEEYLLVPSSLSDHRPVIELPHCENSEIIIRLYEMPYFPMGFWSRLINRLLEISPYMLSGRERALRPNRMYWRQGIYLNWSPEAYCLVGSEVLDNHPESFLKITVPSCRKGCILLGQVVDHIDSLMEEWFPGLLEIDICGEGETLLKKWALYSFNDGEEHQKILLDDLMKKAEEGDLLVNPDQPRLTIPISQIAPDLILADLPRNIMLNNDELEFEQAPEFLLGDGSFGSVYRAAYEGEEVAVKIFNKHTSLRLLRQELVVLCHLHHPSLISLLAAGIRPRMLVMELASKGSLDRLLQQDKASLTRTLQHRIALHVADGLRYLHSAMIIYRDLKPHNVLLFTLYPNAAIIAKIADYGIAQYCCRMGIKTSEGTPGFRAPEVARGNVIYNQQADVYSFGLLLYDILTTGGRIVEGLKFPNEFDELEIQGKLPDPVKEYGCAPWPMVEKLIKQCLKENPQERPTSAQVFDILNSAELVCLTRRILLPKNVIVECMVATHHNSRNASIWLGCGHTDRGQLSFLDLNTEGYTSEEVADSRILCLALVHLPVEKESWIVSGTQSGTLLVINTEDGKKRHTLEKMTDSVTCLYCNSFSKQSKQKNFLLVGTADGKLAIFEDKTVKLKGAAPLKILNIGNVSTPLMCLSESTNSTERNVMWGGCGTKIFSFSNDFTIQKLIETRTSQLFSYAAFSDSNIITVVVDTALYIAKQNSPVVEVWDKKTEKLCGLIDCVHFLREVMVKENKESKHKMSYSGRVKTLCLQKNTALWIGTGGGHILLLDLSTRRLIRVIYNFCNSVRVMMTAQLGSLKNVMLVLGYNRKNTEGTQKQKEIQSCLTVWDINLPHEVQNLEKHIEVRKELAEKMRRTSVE

[18] = biological target: Leucine-rich repeat serine/threonine-protein kinase 2 (Homo sapiens) (UniProt Q5S007); conditions: 0.01 to 1 uM; remark: listed apart in the source
[19] = biological target: Ephrin type-B receptor 4 (Homo sapiens) (UniProt P54760); assay: Inhibition of EPH-B4 assessed as residual activity at 10 uM
Summary of the method: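 Radioactivity-based enzymatic assay against a panel of 131 kinases (Dundee profiling). Activity remaining was measured with compound present at the stated concentration.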

[20] = biological target: Casein kinase I isoform alpha (Homo sapiens) (UniProt P48729); assay: Inhibition of CSNK1A1 assessed as residual activity at 10 uM relative to control; summary of the method: as §1
[21] = biological target: Ribosomal protein S6 kinase alpha-1 (Homo sapiens) (UniProt Q15418); assay: Inhibition of RSK1 assessed as residual activity at 1 uM
[22] = biological target: Mitogen-activated protein kinase kinase kinase 9 (Homo sapiens) (UniProt P80192); assay: Inhibition of MLK1 assessed as residual activity at 1 uM
[23] = biological target: Platelet-derived growth factor receptor beta (Homo sapiens) (UniProt P09619); assay: Inhibition of PDGFRB assessed as residual activity at 10 uM relative to control
Sequence of Platelet-derived growth factor receptor beta (Homo sapiens) (P09619 whole entry): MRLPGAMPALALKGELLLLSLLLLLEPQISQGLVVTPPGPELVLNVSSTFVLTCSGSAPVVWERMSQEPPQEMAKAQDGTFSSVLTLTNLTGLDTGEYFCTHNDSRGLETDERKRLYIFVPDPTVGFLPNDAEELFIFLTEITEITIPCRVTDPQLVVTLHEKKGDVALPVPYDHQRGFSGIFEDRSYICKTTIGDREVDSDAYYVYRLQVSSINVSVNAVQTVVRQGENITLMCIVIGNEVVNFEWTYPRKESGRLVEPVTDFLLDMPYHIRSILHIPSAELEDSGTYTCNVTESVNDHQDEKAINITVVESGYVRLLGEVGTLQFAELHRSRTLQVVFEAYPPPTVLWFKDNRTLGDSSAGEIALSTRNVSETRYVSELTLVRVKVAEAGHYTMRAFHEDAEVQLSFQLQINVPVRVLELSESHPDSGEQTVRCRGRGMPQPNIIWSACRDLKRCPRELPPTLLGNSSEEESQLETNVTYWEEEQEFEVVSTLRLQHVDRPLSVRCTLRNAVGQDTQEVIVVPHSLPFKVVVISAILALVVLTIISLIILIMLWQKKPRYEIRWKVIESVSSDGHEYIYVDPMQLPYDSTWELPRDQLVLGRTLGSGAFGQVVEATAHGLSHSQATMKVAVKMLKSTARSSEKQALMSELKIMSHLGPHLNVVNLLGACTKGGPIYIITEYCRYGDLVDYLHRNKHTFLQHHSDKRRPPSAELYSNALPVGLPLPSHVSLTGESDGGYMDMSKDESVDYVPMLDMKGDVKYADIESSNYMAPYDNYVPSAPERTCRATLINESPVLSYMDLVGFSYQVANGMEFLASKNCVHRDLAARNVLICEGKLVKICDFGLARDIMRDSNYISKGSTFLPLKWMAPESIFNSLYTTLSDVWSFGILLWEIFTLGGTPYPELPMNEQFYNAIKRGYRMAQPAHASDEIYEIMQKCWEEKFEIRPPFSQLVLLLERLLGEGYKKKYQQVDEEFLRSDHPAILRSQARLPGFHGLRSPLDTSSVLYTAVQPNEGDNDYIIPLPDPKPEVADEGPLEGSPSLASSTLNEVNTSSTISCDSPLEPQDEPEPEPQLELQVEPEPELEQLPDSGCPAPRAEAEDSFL

[24] = biological target: NT-3 growth factor receptor (Homo sapiens) (UniProt Q16288); assay: Inhibition of TRKC assessed as residual activity at 10 uM relative to control
[25] = biological target: Serine/threonine-protein kinase DCLK2 (Homo sapiens) (UniProt Q8N568); assay: Inhibition of DCAMKL2 assessed as residual activity at 10 uM relative to control; summary of the method: as §1
[26] = biological target: Ribosomal protein S6 kinase alpha-5 (Homo sapiens) (UniProt O75582); assay: Inhibition of RPS6KA5 N-terminal domain 1 assessed as residual activity at 10 uM relative to control

O=C(Nc1cccnc1)c1cc(-c2ccnc(F)c2)ccc1OCc1ccccc1
Activity [1]: 69%
Activity [2]: 48%
Activity [3]: 64%
Activity [4]: 74%
Activity [5]: 117%
Activity [6]: 75%
Activity [7]: 53%
Activity [8]: 43%
Activity [9]: 80%
Activity [10]: 120%
Activity [11]: 67%
Activity [12]: 68%
Activity [13]: 114%
Activity [14]: 121%
Activity [15]: 44%
Activity [16]: 75%
inhibition [17]: Active
inhibition [18]: Active
Activity [19]: 108%
Activity [20]: 60%
Activity [21]: 69%
Activity [22]: 69%
Activity [23]: 52%
Activity [24]: 62%
Activity [25]: 48%
Activity [26]: 77%
